Consider three compounds from article PMC8223535 (The Yale Journal of Biology and Medicine, 2021).

The test system of data set [1] is T. brucei brucei (Lafia strain). The data set is described as follows: In vivo anti-Trypanosoma evaluation in infected rats. More on the design: species or system Trypanosoma brucei brucei in male Wistar rats. To be noted: 3.5 mg/kg bw in corn oil, reference drug, data not shown. In a few lines: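 Male Wistar rats (120–130 g, acclimated 14 days) each received 0.2 mL of infected rat blood diluted in 0.9% saline (1 x 102 trypanosomes). Dosing began after the 72-h lag, on the first parasite-positive day. It ran daily for 5 days: test compound at 40 mg/kg bw or diminazene aceturate at 3.5 mg/kg bw, in corn oil. Controls were vehicle-infected and uninfected. Tail-blood smears were counted at ×100, and survival was tracked. n=5, mean ± SEM, ANOVA with Dunnett.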

For data set [2] the following is noted: cited from earlier work.
For data set [3], the system named is Trypanosoma congolense IL3000 bloodstream form. In words: In vitro anti-Trypanosoma activity, luminescence-based parasite viability. It counts as cell-based. The following applies: 72 h, 0 to 25 µg/mL. In a few lines:
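T. congolense IL3000 bloodstream forms were kept in HMI-9-type medium (IMDM, 20% FBS, supplements) in air at 33°C. Parasites were seeded at 1 × 10^5 cells/mL with test compound at 0 to 25 µg/mL and incubated 72 h at 33°C. Viability was read by ATP luminescence. Pentamidine was the reference. The 50% value came from a non-linear regression dose-response fit. Triplicates, three independent runs.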

Turning to `CC(=O)NCC(=O)O.CC(=O)NCC(=O)O.N=C(N)c1ccc(N=NNc2ccc(C(=N)N)cc2)cc1` [diminazene aceturate], in data set [1], the “outcome of infected rats (survival)” value was “survived the infection” and the “systemic parasite burden of infected rats” value is listed as “systemic parasite burden cleared”.
Turning to `Nc1nc(N)nc(Nc2ccc([As]3SCC(CO)S3)cc2)n1` (centres unmarked) [melarsoprol], in data set [2] (patients treated for late-stage trypanosomiasis), the encephalopathy result is listed as “more than 10 % of patients”. In addition, the “fatal outcomes among encephalopathy cases” value in data set [2] (share of the encephalopathy cases) is on record as 40%.
As to `N=C(N)c1ccc(OCCCCCOc2ccc(C(=N)N)cc2)cc1` [pentamidine], the “effect on in vitro growth of T. congolense (in words)” value in data set [3] was “appreciably hindered the in vitro growth of T. congolense”.
